The text below walks through data of ChEMBL document CHEMBL3785023, “Development and Pharmacological Characterization of Selective Blockers of 2-Arachidonoyl Glycerol Degradation with Efficacy in Rodent Models of Multiple Sclerosis and Pain” (J Med Chem, 2016).

Data set [1] has as its target T1, Monoglyceride lipase (Rattus norvegicus, UniProt Q8R431).
T1 sequence (Q8R431 whole entry): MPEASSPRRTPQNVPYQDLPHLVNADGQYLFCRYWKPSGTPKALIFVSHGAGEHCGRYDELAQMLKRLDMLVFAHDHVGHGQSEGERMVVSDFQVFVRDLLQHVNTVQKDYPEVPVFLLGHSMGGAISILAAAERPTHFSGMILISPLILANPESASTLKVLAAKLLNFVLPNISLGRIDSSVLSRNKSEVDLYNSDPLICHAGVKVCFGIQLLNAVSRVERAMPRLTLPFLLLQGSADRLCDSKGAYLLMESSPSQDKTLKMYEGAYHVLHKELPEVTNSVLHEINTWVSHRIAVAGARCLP
The data set is described as follows: Inhibition of rat MAGL.

Data set [2] addresses T2, Monoglyceride lipase (Homo sapiens, UniProt Q99685).
T2 sequence (Q99685 whole entry): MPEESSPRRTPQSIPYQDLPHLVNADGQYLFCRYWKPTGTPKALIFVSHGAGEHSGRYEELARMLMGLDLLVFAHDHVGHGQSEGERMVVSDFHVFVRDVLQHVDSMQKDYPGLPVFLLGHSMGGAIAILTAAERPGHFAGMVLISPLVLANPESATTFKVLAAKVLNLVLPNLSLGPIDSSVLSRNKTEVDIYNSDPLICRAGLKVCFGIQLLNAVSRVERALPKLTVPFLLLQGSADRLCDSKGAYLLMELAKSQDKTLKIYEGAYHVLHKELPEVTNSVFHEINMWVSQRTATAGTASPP
The data set is described as follows: Inhibition of recombinant C-terminal His6-tagged human MAGL expressed in Escherichia coli using 2-arachidonoyl-[3H]-glycerol as substrate preincubated for 10 mins followed by substrate addition measured after 20 mins by scintillation counting method. An outline of the steps: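 Human recombinant MGL (10,000xg cytosolic fraction, 0.05 µg/sample) is pre-incubated with compound for 10 min. It is then incubated 20 min at 37 °C in 50 mM Tris-HCl pH 7.0 with 2-arachidonoyl-[3H]-glycerol diluted with unlabelled 2-AG. The mix is extracted with 2 vol CHCl3/MeOH 1:1, and [3H]-glycerol in the aqueous phase is counted by scintillation. Values are means of three experiments.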

The test system of data set [3] is Heart. The data set is described as follows: Cardiotoxicity in Langendorff-perfused Sprague-Dawley rat heart assessed as corrected time duration of action potential at 1 uM by ECG analysis (reference value: 155.26 +/- 2.96 milliseconds). In kind it is toxicity, tissue-based.
The subject of data set [4] is Heart. The experiment in a line: Cardiotoxicity in Langendorff-perfused Sprague-Dawley rat heart assessed as time duration of cardiac cycle length at 0.1 uM by ECG analysis (reference value: 238.38 +/- 9.23 milliseconds). In kind it is toxicity, tissue-based.
Data set [5] relates to Heart. The data set is described as follows: Cardiotoxicity in Langendorff-perfused Sprague-Dawley rat heart assessed as time duration of cardiac cycle length at 0.001 uM by ECG analysis (reference value: 238.38 +/- 9.23 milliseconds). In kind it is toxicity, tissue-based.

Molecules are shown by their SMILES.

For `O=C1[C@H](c2ccc(F)cc2)[C@@H](c2ccc3c(c2)OCO3)N1C1CCN(C(=O)n2cncn2)CC1` (racemic), the IC50 turned out to be 0.25 nM against Monoglyceride lipase [1] and 196 nM at Monoglyceride lipase [2]. Besides, the Time is on record as 156.78 ms with Heart [3], 238.15 ms with Heart [4] and 236.93 ms in the data set on Heart [5].
